Results gathered from unrelated publications.
Target: D(1A) dopamine receptor (DRD1, Homo sapiens, UniProt P21728)

Compound	observed	method	concentration	measurement	result
COc1ccc(S(=O)(=O)N2CCCCC2)cc1C	ligand displacement	radioligand	10 µM	inhibition	< 30%
CC(Cc1ccccc1)NCCn1cnc2c1c(=O)n(C)c(=O)n2C (stereo not drawn)	ligand displacement	radioligand	10 µM	inhibition	8%
c1ccc(C(NCCNC(c2ccccc2)c2ccccc2)c2ccccc2)cc1	cell-free assay	–	10 µM	inhibition	24%
CCN(CC)CCCC[C@H](NC(=O)[C@H](CC(C)C)NC(=O)[C@H](C)NC(=O)[C@H](Cc1ccccc1)NC(=O)c1ccc(C(C)(C)C)cc1)C(=O)N[C@@H](CO)C(=O)OC	ligand displacement	radioligand	10 µM	inhibition	4%
CC(C)N1CCC[C@H]1CNC(=O)c1cn(C2CCCC2)c(=O)c2c1c1ccccc1n2C	ligand displacement	radioligand	10 µM	inhibition	5%
Nc1ncc(-c2nc(N3CCOCC3)nc(N3CCOCC3)n2)c(C(F)F)n1	cell-free assay	radioligand	10 µM	remaining signal	90.9%
Cc1c(N2CCNCC2)nc2ccc(Br)cc2c1C(=O)NC[C@H](CCC(=O)O)c1ccccc1Cl	ligand displacement	–	10 µM	inhibition	31.6%
CN(CCN1CCC(OC(=O)Nc2ccccc2-c2ccccc2)CC1)C(=O)c1ccc(CN2CCC(C(N)=O)CC2)cc1	ligand displacement	radioligand	1 µM	inhibition	1%
Cn1cncc1[C@@](O)(COc1ccc(C#N)cc1-c1ccc(OC(F)(F)F)cc1)c1ccc(C#N)cc1	ligand displacement	–	10 µM	inhibition	19%
Clc1ccc2c(C3CCN(CCc4c[nH]c5ccccc45)CC3)c[nH]c2c1	ligand displacement	radioligand	10 µM	inhibition	100%
COCc1c(-c2cc3cc(C)cc(OC)c3s2)c2c(N)ncnn2c1CN1CCNC(=O)C1	ligand displacement	radioligand	10 µM	inhibition	10%
C[C@H](C(=O)N[C@H]1COc2ccccc2[C@@H]1S(C)(=O)=O)c1ccc(F)cc1	cell-free assay	–	10 µM	inhibition	-6%
